Key:
PC-3 [1] = experiment: Cytotoxicity against human PC3 cells after 72 hrs by WST-1 assay; assay type: functional, cell-based
Summary of the method: (§1)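 Cells seeded at 3×10³/well; next day serially diluted compound added in triplicate; 72 h at 37 °C, 5% CO₂. Viable cells measured with WST-1 reagent (1 h), absorbance 450 nm minus 690 nm reference. IC50 is mean ± SD of at least two experiments run in triplicate. MCF-7 grown in DMEM, PC3 in RPMI, each with 10% serum.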

MCF7 [2] = experiment: Cytotoxicity against human MCF7 cells after 72 hrs by WST-1 assay; assay type: functional, cell-based; summary of the method: as §1
[3] = Half life in mouse at 5 mg/kg, iv; assay type: ADME, organism-based; design: dose 5 mg/kg, route intravenous; settings: in vivo
Summary of the method: (§2)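 Compound given as single iv dose to mice or rats. Plasma samples prepared by protein precipitation with acetonitrile containing 1 μg/mL internal standard (3:1 v/v). Analysed by UPLC-MS/MS on a C18 reversed-phase column at 40 °C with an acetonitrile–0.05% formic acid gradient. Half-life and AUC (h ng/mL) derived from the plasma levels.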

[4] = AUC in rat at 2.5 mg/kg, iv; assay type: ADME, organism-based; design: dose 2.5 mg/kg, route intravenous; settings: plasma; summary of the method: as §2
[5] = Half life in rat at 2.5 mg/kg, iv; assay type: ADME, organism-based; design: dose 2.5 mg/kg, route intravenous; settings: in vivo; summary of the method: as §2
[6] = AUC in mouse at 5 mg/kg, iv; assay type: ADME, organism-based; design: dose 5 mg/kg, route intravenous; settings: plasma; summary of the method: as §2
[7] = Half life in rat at 5 mg/kg, iv; assay type: ADME, organism-based; design: dose 5 mg/kg, route intravenous; settings: in vivo; summary of the method: as §2
[8] = Therapeutic index, ratio of MTD in rat to ED50 for antitumor activity against human PC3 cells xenografted in rat; assay type: cell-based, PC-3; settings: in vivo, read-out: TI
Summary of the method: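 PC3 human prostate cancer cells (1e7, grown in RPMI + 10% FBS, suspended in PBS + Matrigel) were implanted sc in female nude rats (NIHRNU-M) or nude mice (NMRI/nude), with iv dosing 3×/week. Rat MTD came from a single iv dose. Effective rat doses were estimated from mouse xenografts using a mouse-to-rat conversion factor of 0.5. Index = rat toxic dose / rat effective dose.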

PC-3 [9] = experiment: Antitumor activity against human PC3 cells xenografted in sc dosed NMRI mouse assessed as tumor regression dose; assay type: functional
Summary of the method: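 1e7 PC3 cells (grown in RPMI + 10% FBS) in PBS/Matrigel 1:1 injected sc into female NMRI nude mice or female NIH-RNU nude rats. Compound dosed iv three times per week. Tumour regression dose recorded. Rat effective doses were estimated from mouse xenografts using a 0.5 mouse-to-rat conversion factor.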

[10] = Toxicity in iv dosed rat assessed as maximum tolerated dose; settings: in vivo
[11] = AUC in rat at 5 mg/kg, iv; assay type: ADME, organism-based; design: dose 5 mg/kg, route intravenous; settings: plasma; summary of the method: as §2
MCF7 [12] = experiment: Cytotoxicity against human MCF7 cells after 72 hrs at 0.5 uM by WST-1 assay; assay type: functional; settings: MCF7, 72 h

Question: Which IC50 (PC-3 [1]; Homo sapiens, PC-3, 72 h) does the source give for `CCCOc1ccc(C2(c3ccc(O)cc3)C(=O)Nc3c2ccc(F)c3F)cc1` (racemic) here?
Answer: Its IC50 is over 1000 nM.

Question: And the IC50 (MCF7 [2]; Homo sapiens, MCF7, 72 h)?
Answer: Its IC50 is 356 nM.

Question: For `CCCCCOc1ccc(C2(c3ccc(O)cc3)C(=O)Nc3c2ccc(F)c3F)cc1` (racemic), which IC50 (PC-3 [1]; Homo sapiens, PC-3, 72 h) is on record?
Answer: Its IC50 is over 1000 nM.

Question: And the IC50 (MCF7 [2]; Homo sapiens, MCF7, 72 h)?
Answer: Its IC50 is over 1000 nM.

Question: Which results are given for `COc1ccc(C2(c3cccc(O)c3)C(=O)Nc3c2ccc(F)c3F)cc1` (racemic)?
Answer: IC50 (PC-3 [1]; Homo sapiens, PC-3, 72 h): 145 nM; IC50 (MCF7 [2]; Homo sapiens, MCF7, 72 h): 196 nM

Question: Which results are given for `O=C1Nc2c(ccc(F)c2F)C1(c1ccc(O)cc1)c1ccc(F)c(F)c1` (racemic)?
Answer: IC50 (PC-3 [1]; Homo sapiens, PC-3, 72 h): 19 nM; IC50 (MCF7 [2]; Homo sapiens, MCF7, 72 h): 7.8 nM

Question: What does the source list for `O=C1Nc2c(ccc(F)c2F)C1(c1ccc(O)cc1)c1cccs1` (racemic)?
Answer: half-life [3]: 0.4 h; IC50 (PC-3 [1]; Homo sapiens, PC-3, 72 h): 0.3 nM; IC50 (MCF7 [2]; Homo sapiens, MCF7, 72 h): 82 nM; AUC [4]: 2630 ng·h/mL; half-life [5]: 0.7 h; AUC [6]: 395 ng·h/mL

Question: What does the source list for `O=C1Nc2c(ccc(F)c2F)C1(c1ccncc1)c1ccc(O)cc1` (racemic)?
Answer: IC50 (PC-3 [1]; Homo sapiens, PC-3, 72 h): 110 nM; IC50 (MCF7 [2]; Homo sapiens, MCF7, 72 h): 37 nM

Question: With `O=C1Nc2c(ccc(F)c2F)C1(c1ccc(O)cc1)c1cccnc1` (racemic) as the compound, how does the IC50 (PC-3 [1]; Homo sapiens, PC-3, 72 h) read?
Answer: The IC50 was over 1000 nM.

Question: What about the IC50 (MCF7 [2]; Homo sapiens, MCF7, 72 h) of the same compound?
Answer: The IC50 was 63 nM.

Question: What does the source list for `CCCC1(c2ccc(O)cc2)C(=O)Nc2c1ccc(F)c2F` (racemic)?
Answer: IC50 (PC-3 [1]; Homo sapiens, PC-3, 72 h): > 1000 nM; IC50 (MCF7 [2]; Homo sapiens, MCF7, 72 h): > 1000 nM

Question: Which IC50 (PC-3 [1]; Homo sapiens, PC-3, 72 h) does the source give for `CCCCCC1(c2ccc(O)cc2)C(=O)Nc2c1ccc(F)c2F` (racemic) here?
Answer: The IC50 was 1.1 nM.

Question: What about the IC50 (MCF7 [2]; Homo sapiens, MCF7, 72 h) of the same compound?
Answer: The IC50 was 96 nM.

Question: Which half-life [3] does the source give for `O=C1Nc2c(ccc(F)c2F)C1(c1ccc(O)cc1)C1CCCC1` (racemic) here?
Answer: The half-life was 3.7 h.

Question: What about the IC50 (PC-3 [1]; Homo sapiens, PC-3, 72 h) of the same compound?
Answer: Its IC50 is 8.2 nM.

Question: And the IC50 (MCF7 [2]; Homo sapiens, MCF7, 72 h)?
Answer: Its IC50 is 12 nM.

Question: And the AUC [4]?
Answer: The AUC was 2400 ng·h/mL.

Question: What about the half-life [5] of the same compound?
Answer: Its half-life is 1.1 h.

Question: And the AUC [6]?
Answer: The AUC was 1850 ng·h/mL.

Question: For `O=C1Nc2c(ccc(F)c2F)C1(c1ccc(O)cc1)C1CCCCCC1` (racemic), which half-life [7] is on record?
Answer: Its half-life is 2.1 h.

Question: What about the selectivity ratio [8] of the same compound?
Answer: The selectivity ratio was 8.

Question: And the half-life [3]?
Answer: The half-life was 1.3 h.

Question: What about the IC50 (PC-3 [1]; Homo sapiens, PC-3, 72 h) of the same compound?
Answer: Its IC50 is 12 nM.

Question: And the IC50 (MCF7 [2]; Homo sapiens, MCF7, 72 h)?
Answer: Its IC50 is 1.2 nM.

Question: And the Activity (PC-3 [9])?
Answer: Its Activity is 10 mg/kg.

Question: And the AUC [6]?
Answer: Its AUC is 694 ng·h/mL.

Question: What about the MTD [10] of the same compound?
Answer: Its MTD is over 40 mg/kg.

Question: What about the AUC [11] of the same compound?
Answer: Its AUC is 2290 ng·h/mL.

Question: What does the source list for `O=C1Nc2c(ccc(F)c2F)C1(c1ccc(O)cc1)C1CCCCCCC1` (racemic)?
Answer: IC50 (PC-3 [1]; Homo sapiens, PC-3, 72 h): > 1000 nM; IC50 (MCF7 [2]; Homo sapiens, MCF7, 72 h): > 1000 nM

Question: Which results are given for `O=C1Nc2c(ccc(F)c2F)C1(CC1CCCCC1)c1ccc(O)cc1` (racemic)?
Answer: IC50 (PC-3 [1]; Homo sapiens, PC-3, 72 h): > 1000 nM; IC50 (MCF7 [2]; Homo sapiens, MCF7, 72 h): 102 nM

Question: What does the source list for `O=C1Nc2c(ccc(F)c2F)C1(Cc1ccccc1)c1ccc(O)cc1` (racemic)?
Answer: IC50 (PC-3 [1]; Homo sapiens, PC-3, 72 h): > 1000 nM; IC50 (MCF7 [2]; Homo sapiens, MCF7, 72 h): > 1000 nM

Question: With `O=C1Nc2ccccc2C1(c1ccc(O)cc1)c1ccc(F)cc1` (racemic) as the compound, how does the IC50 (PC-3 [1]; Homo sapiens, PC-3, 72 h) read?
Answer: Its IC50 is over 1000 nM.

Question: And the IC50 (MCF7 [2]; Homo sapiens, MCF7, 72 h)?
Answer: The IC50 was 28 nM.

Question: Which IC50 (PC-3 [1]; Homo sapiens, PC-3, 72 h) does the source give for `O=C1Nc2ccccc2C1(c1ccc(O)cc1)C1CCCCCC1` (racemic) here?
Answer: Its IC50 is over 1000 nM.

Question: And the IC50 (MCF7 [2]; Homo sapiens, MCF7, 72 h)?
Answer: The IC50 was 247 nM.

Question: What does the source list for `Cc1cccc2c1NC(=O)C2(c1ccc(O)cc1)C1CCCCCC1` (racemic)?
Answer: IC50 (PC-3 [1]; Homo sapiens, PC-3, 72 h): > 1000 nM; IC50 (MCF7 [2]; Homo sapiens, MCF7, 72 h): > 1000 nM

Question: Which IC50 (PC-3 [1]; pc-3) does the source give for `COc1ccc(C2(c3ccc(O)cc3)C(=O)Nc3c2ccc(F)c3F)cc1` (stereo in doubt; form 1) here?
Answer: The IC50 was 2 nM.

Question: What about the IC50 (MCF7 [2]; mcf7) of the same compound?
Answer: The IC50 was 2.1 nM.

Question: With `O=C1Nc2c(ccc(F)c2F)C1(c1ccc(O)cc1)C1CCCCC1` (stereo in doubt; form 1) as the compound, how does the IC50 (PC-3 [1]; pc-3) read?
Answer: Its IC50 is 9.2 nM.

Question: What about the IC50 (MCF7 [2]; mcf7) of the same compound?
Answer: The IC50 was 18 nM.

Question: Which results are given for `COc1ccc(C2(c3ccc(O)cc3)C(=O)Nc3c2ccc(F)c3F)cc1` (stereo in doubt; form 2)?
Answer: IC50 (PC-3 [1]; pc-3): > 1000 nM; IC50 (MCF7 [2]; mcf7): > 1000 nM

Question: For `O=C1Nc2c(ccc(F)c2F)C1(c1ccc(O)cc1)C1CCCCC1` (stereo in doubt; form 2), which IC50 (PC-3 [1]; pc-3) is on record?
Answer: The IC50 was over 1000 nM.

Question: What about the IC50 (MCF7 [2]; mcf7) of the same compound?
Answer: Its IC50 is over 1000 nM.

Question: What does the source list for `O=C1Nc2ccccc2C1(c1ccc(O)cc1)c1ccc(O)cc1` [OXYPHENISATINE]?
Answer: IC50 (PC-3 [1]; Homo sapiens, PC-3, 72 h): > 1000 nM; inhibition at 0.5 µM (MCF7 [12]): 73%
